According to ChEMBL document CHEMBL5038630 (J Med Chem, 2022):
pEC50, pIC50, pKi: −log10 of the molar value. Active and inactive are the calls of the source. The rule behind the calls is not given here.

What was measured:
[1] = molecular target: Glutamate NMDA receptor; Grin1/Grin2a (Rattus norvegicus, UniProt P35439+Q00959); test: Agonist activity at rat GluN1/GluN2A NMDA receptor expressed in Xenopus oocytes measured after 4 days in presence of L-glutamte by two-electrode voltage-clamp recording assay; assay type: cell-based, Oocyte
Summary of the method: (§1)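 Rat GluN1 plus GluN2A or GluN2B cRNA (1:2) in Xenopus oocytes. TEVC at −40 mV, room temperature, 2–4 days post-injection. Bath: 90 mM NaCl, 1 mM KCl, 10 mM HEPES, 0.5 mM BaCl2, 0.01 mM EDTA, pH 7.4. Oocytes were BAPTA-injected before recording. Agonist applied with 300 μM L-Glu throughout. NR means <5% response at the stated concentration. 3–14 oocytes.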

[2] = molecular target: Glutamate NMDA receptor; Grin1/Grin2b (Rattus norvegicus, UniProt P35439+Q00960); test: Agonist activity at rat GluN1/GluN2B NMDA receptor expressed in Xenopus oocytes measured after 4 days in presence of L-glutamte by two-electrode voltage-clamp recording assay; assay type: cell-based, Oocyte; summary of the method: as §1
[3] = molecular target: Glutamate NMDA receptor; Grin1/Grin2c (Rattus norvegicus, UniProt P35439+Q00961); test: Agonist activity at rat GluN1/GluN2C NMDA receptor expressed in Xenopus oocytes measured after 4 days in presence of L-glutamte by two-electrode voltage-clamp recording assay; assay type: cell-based, Oocyte
Summary of the method: (§2)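 Xenopus oocytes were injected with rat GluN1 and GluN2C or GluN2D cRNA (1:2) and recorded by TEVC 2–4 days later at −40 mV, room temperature, pH 7.4 HEPES/NaCl/BaCl2 saline. Concentration-response with 300 μM L-Glu present. NR means <5% response at the concentration given. DMSO ≤0.5%. 3–14 oocytes.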

[4] = molecular target: Ionotropic glutamate receptor NMDA 1/2D (Rattus norvegicus, UniProt P35439+Q62645); test: Agonist activity at rat GluN1/GluN2D NMDA receptor expressed in Xenopus oocytes measured after 4 days in presence of L-glutamte by two-electrode voltage-clamp recording assay; assay type: cell-based, Oocyte; summary of the method: as §2
Oocyte [5] = test: Agonist activity at recombinant GluN1a/GluN2B NMDA receptor (unknown origin) expressed in Xenopus oocytes assessed as inhibition of glycine-induced activation of current measured at 10 uM after 4 days in presence of L-glutamte by two-electrode voltage-clamp recording assay; assay type: cell-based; details: Homo sapiens, filed as agonist, time 4.0 day
Summary of the method: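 Oocytes expressing GluN1/2B were BAPTA-injected and held under two-electrode voltage clamp in continuous 300 μM L-Glu. […] Values are mean ± SEM from 12 oocytes.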

[6] = Binding affinity at recombinant GluN1a/GluN2B NMDA receptor (unknown origin) expressed in Xenopus oocytes measured after 4 days in presence of L-glutamte by two-electrode voltage-clamp recording assay; assay type: cell-based, Homo sapiens; details: oocyte
Oocyte [7] = test: Agonist activity at mutant GluN1 F484A/T518 mutant//GluN3A NMDA receptor (unknown origin) expressed in Xenopus oocytes measured after 4 days in presence of glycine by two-electrode voltage-clamp recording assay; assay type: cell-based; details: Homo sapiens, time 4.0 day
Oocyte [8] = test: Agonist activity at mutant GluN1 F484A/T518 mutant//GluN3B NMDA receptor (unknown origin) expressed in Xenopus oocytes measured after 4 days in presence of glycine by two-electrode voltage-clamp recording assay; assay type: cell-based; details: Homo sapiens, time 4.0 day
[9] = Agonist activity at GluN1/GluN2A V783F mutant NMDA receptor (unknown origin) expressed in Xenopus oocytes measured after 4 days in presence of glycine by two-electrode voltage-clamp recording assay; assay type: cell-based; details: Homo sapiens, Oocyte, 96 h
Summary of the method: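 Rat GluN1 and GluN2A cRNA (1:2) injected into Xenopus oocytes, which received 50 nL of 50 mM BAPTA 10–30 min before recording. TEVC done 2–4 days after injection at room temperature, −40 mV, in 90 mM NaCl, 1 mM KCl, 10 mM HEPES, 0.5 mM BaCl2, 0.01 mM EDTA, pH 7.4. Agonist applied with 300 μM L-Glu continuously present, DMSO <0.5%.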

Oocyte [10] = test: Agonist activity at wild type GluN1/GluN2A-V783L mutant NMDA receptor (unknown origin) expressed in Xenopus oocytes assessed as relative maximal efficacy measured at 10 uM after 4 days in presence of glycine by two-electrode voltage-clamp recording assay relative to glycine; assay type: cell-based; details: Homo sapiens, time 4.0 day
Summary of the method: (§3)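 Oocytes expressing GluN1 with wild-type GluN2A or with the GluN2A-V783L or V783F mutant were BAPTA-injected and recorded by TEVC in continuous 300 μM L-Glu. […] Values are mean ± SEM from 3–8 oocytes, compared with wild type by two-way ANOVA with Tukey's test.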

Oocyte [11] = test: Agonist activity at wild type GluN1/ GluN2A-V783F mutant NMDA receptor (unknown origin) expressed in Xenopus oocytes assessed as relative maximal efficacy measured at 10 uM after 4 days in presence of glycine by two-electrode voltage-clamp recording assay relative to glycine; assay type: cell-based; details: Homo sapiens, time 4.0 day; summary of the method: as §3
[12] = Agonist activity at wild type GluN1/GluN2A NMDA receptor (unknown origin) expressed in Xenopus oocytes measured after 4 days in presence of L-glutamate by two-electrode voltage-clamp recording assay; details: Homo sapiens, Oocyte, 96 h
[13] = tested on: GluN1/GluN2A (Rattus norvegicus); test: Agonist activity at wild type GluN1/GluN2A NMDA receptor (rat) expressed in Xenopus oocytes assessed as relative maximal efficacy measured at 10 uM after 4 days in presence of glycine by two-electrode voltage-clamp recording assay relative to glycine; details: filed as agonist, time 4.0 day

Chain of Glutamate NMDA receptor; Grin1/Grin2b (Q00960 whole entry, other chains not shown): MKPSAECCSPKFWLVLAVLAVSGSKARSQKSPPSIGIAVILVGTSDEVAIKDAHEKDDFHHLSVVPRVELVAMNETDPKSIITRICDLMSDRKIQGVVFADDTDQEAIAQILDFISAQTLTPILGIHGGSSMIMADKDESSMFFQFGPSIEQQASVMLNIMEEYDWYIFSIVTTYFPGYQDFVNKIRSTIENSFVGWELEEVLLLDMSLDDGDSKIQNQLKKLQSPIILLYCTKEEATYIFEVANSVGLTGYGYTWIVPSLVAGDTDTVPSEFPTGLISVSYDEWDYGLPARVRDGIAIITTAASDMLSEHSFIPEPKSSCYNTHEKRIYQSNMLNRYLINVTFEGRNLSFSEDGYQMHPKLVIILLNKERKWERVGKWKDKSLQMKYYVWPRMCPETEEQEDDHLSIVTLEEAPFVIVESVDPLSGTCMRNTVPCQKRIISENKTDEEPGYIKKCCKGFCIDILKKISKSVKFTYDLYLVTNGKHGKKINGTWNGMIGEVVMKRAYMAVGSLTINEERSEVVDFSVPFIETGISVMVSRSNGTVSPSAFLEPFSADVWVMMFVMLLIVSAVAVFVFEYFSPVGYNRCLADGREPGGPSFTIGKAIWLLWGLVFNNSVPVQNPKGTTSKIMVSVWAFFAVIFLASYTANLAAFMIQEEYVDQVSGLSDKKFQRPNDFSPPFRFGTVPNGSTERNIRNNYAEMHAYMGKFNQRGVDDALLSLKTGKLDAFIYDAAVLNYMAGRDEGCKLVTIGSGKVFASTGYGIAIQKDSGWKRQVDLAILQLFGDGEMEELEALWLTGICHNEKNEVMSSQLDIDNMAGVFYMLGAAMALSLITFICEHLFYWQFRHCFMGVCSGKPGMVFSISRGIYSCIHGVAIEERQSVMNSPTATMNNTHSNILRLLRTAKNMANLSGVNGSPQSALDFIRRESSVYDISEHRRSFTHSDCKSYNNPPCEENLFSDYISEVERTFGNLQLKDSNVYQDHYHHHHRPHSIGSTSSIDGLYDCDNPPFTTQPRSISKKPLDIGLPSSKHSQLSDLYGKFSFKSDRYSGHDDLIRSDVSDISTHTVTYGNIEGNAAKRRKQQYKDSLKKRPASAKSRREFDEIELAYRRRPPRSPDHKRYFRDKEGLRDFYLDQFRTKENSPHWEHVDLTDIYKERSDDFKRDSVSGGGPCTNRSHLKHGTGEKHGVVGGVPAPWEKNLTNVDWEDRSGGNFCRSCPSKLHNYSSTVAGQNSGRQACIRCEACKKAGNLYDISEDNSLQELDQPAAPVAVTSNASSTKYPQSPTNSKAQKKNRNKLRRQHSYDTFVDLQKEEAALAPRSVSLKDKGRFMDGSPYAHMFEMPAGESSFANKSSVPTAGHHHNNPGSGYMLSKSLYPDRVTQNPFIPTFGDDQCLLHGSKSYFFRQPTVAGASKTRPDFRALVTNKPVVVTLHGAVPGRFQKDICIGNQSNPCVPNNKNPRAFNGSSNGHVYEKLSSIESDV
Chain of Ionotropic glutamate receptor NMDA 1/2D (Q62645 whole entry, other chains not shown): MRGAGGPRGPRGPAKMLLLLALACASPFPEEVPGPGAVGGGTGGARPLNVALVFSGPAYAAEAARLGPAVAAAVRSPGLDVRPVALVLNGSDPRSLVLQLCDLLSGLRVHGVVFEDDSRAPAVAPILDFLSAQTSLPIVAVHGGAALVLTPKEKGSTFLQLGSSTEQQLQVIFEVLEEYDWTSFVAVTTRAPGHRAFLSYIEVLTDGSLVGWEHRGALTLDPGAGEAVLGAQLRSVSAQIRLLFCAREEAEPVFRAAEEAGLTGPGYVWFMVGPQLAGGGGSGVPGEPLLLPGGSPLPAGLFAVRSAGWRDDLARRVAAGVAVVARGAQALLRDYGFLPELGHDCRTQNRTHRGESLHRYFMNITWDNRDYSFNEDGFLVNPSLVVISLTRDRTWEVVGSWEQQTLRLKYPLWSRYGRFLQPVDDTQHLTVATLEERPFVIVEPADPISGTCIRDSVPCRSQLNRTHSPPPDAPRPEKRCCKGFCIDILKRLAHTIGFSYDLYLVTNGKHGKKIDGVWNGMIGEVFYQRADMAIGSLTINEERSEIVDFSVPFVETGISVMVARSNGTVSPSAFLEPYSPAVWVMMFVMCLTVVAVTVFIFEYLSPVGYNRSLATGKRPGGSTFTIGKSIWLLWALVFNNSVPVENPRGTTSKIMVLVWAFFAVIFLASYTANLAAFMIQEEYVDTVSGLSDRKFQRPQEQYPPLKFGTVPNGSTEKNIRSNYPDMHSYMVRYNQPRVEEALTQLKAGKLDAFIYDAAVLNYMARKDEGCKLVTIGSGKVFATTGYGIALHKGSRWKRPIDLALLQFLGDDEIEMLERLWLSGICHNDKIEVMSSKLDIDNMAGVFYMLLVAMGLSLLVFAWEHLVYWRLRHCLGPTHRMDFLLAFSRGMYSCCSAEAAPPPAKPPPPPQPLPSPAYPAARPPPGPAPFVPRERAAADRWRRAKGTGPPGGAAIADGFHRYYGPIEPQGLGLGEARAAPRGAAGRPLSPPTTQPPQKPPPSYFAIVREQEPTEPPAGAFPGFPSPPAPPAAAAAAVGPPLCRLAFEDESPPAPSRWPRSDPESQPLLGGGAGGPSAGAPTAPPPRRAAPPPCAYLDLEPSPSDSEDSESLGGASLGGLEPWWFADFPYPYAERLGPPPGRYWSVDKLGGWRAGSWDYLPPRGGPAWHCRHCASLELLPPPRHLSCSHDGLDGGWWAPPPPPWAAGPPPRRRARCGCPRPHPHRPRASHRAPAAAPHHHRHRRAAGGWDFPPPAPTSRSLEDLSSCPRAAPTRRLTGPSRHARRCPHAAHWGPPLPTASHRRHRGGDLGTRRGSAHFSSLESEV
Chain of Glutamate NMDA receptor; Grin1/Grin2a (Q00959 whole entry, other chains not shown): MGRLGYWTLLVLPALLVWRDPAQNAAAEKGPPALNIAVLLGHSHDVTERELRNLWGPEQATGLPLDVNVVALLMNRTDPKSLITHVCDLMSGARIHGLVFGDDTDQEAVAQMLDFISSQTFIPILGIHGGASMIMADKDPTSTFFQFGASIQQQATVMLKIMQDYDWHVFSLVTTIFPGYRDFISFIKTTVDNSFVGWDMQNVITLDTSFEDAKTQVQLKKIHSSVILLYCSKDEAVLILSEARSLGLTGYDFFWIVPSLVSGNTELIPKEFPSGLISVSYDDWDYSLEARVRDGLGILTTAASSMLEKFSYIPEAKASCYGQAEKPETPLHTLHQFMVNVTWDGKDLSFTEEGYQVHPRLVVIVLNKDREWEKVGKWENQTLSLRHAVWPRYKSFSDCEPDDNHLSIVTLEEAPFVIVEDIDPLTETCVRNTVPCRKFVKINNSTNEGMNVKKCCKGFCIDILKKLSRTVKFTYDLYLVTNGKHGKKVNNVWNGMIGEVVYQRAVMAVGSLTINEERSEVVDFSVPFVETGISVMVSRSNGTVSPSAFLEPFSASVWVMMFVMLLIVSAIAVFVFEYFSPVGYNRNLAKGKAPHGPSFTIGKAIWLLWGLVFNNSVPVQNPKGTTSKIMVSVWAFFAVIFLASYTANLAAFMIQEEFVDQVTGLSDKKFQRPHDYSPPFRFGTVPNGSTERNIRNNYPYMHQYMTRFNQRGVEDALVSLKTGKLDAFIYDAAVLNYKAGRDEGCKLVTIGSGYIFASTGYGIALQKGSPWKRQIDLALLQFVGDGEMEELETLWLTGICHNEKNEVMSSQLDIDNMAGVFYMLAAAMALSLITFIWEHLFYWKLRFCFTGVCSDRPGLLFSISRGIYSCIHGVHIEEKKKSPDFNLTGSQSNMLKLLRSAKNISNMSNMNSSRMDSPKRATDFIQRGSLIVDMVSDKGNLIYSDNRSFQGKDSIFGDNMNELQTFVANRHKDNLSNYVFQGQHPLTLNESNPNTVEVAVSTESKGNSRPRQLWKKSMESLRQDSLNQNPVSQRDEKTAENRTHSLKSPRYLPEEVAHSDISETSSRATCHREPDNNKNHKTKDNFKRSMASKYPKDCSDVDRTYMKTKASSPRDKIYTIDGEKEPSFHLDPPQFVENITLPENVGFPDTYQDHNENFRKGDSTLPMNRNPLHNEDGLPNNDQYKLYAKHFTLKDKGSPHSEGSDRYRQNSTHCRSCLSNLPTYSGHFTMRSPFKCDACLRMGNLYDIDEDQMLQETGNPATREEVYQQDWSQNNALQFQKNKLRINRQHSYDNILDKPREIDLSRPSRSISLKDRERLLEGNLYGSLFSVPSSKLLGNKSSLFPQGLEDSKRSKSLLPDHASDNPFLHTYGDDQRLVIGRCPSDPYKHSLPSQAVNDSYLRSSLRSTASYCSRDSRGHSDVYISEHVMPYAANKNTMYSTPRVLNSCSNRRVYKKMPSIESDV

## CCc1ccccc1-c1ccc(C(=O)NC[C@@H](N)C(=O)O)o1
[1]
  pEC50: 7.03
[2]
  pIC50: 5.00
[3]
  pEC50: 7.20
[4]
  pEC50: 6.82
Oocyte [5]
  inhibition: 47%
[6]
  pKi: 7.00
Oocyte [7]
  inhibition: inactive
Oocyte [8]
  inhibition: inactive
[9]
  pEC50: 6.39
Oocyte [10]
  Rmax: 30%
Oocyte [11]
  Rmax: 9%
[12]
  pEC50: 6.96
[13]
  Rmax: 45%
